Assay outcomes as filed in PubChem.
KCNK3 inh: human KCNK3 channel inhibition, primary screen; O14649; CHO-KCNK3 thallium flux, FluxOR fluorescence; active compounds read low; B-score at 10 µM; actives 0.84% (n = 340,000); AID 602410;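 active = B-score under library mean minus 4 SD, starting fluorescence ratio at most library mean plus 5 SD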;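 also: more negative B-score means stronger inhibition of thallium flux through KCNK3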
Target sequence (O14649 whole entry, looked up): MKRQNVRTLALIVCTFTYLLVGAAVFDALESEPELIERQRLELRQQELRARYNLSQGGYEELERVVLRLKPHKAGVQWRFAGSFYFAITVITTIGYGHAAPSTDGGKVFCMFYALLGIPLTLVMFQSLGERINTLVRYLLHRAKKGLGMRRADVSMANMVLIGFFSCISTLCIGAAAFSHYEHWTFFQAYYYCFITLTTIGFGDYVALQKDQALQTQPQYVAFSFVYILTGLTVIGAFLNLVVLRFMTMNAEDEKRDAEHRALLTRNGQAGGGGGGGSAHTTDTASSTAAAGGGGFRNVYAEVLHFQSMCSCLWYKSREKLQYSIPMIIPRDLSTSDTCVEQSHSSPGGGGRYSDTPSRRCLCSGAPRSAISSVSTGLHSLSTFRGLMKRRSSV
KCNQ1 block: blocks the human KCNQ1 potassium channel. actives 1.3% (n = 310,000). CHO-K1 KCNQ1, FluxOR thallium flux fluorescence; active compounds read high. AID 2642. P51787. B-score at 10 µM;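 active = compounds whose thallium flux B-score, printed positive for inhibition, exceeds three library SD while starting fluorescence stays within three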;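 also: channel opened by potassium depolarization with thallium stimulus after 20 min compound exposure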
hERG rescue: shields human hERG channel from block by proarrhythmic agents | Q12809 | CHO-hERG, FluxOR thallium flux, dofetilide IC70 present | activation (rescue from dofetilide block), less the hit threshold, % at 10 µM | actives 0.51% (n = 310,000) | AID 1511;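 active = activation above the mean of controls blocked by dofetilide plus 5 SD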;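 also: thallium influx through hERG after potassium depolarization seen as dye fluorescence rise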
Kir21 inh: blocks the mouse Kir2.1 inward-rectifier potassium channel; B-score at 10 µM; AID 1672; HEK293-Kir2.1, FluxOR thallium flux fluorescence; active compounds read low; actives 0.85% (n = 310,000);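 active = fluorescence ratio B-score at or below minus 3 SD of library scores, with starting-brightness B-score within 2 SD, cut at about -4.2 in these data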;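 also: channel flux triggered by added potassium and thallium sulfate stimulus; B-score of peak minus minimum fluorescence over baseline after thallium stimulus; more negative B-score means stronger Kir2.1 block with less thallium influx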
KCNK9 block: inhibitors of human KCNK9 two-pore domain potassium channel; Q9NPC2; AID 488922; HEK293 KCNK9, FluxOR thallium flux fluorescence; active compounds read low; B-score at 10 µM; actives 1.2% (n = 310,000);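 active = ratio B-score over 3 SD below the library mean, with starting fluorescence within 5 SD of its mean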;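 also: negative B-score means less thallium flux so channel inhibition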
KCNQ1 act: potentiates or activates the human KCNQ1 potassium channel | P51787 | CHO-K1 KCNQ1, thallium flux FluxOR fluorescence; active compounds read high | B-score at 10 µM | actives 0.35% (n = 310,000) | AID 2648;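 active = fluorescence ratio B-score, a plate-corrected score, at least three library SD, with initial intensity B-score within 5 SD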
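Material: CHO-K1 cells stably expressing KCNQ1. Medium: assay buffer for compound exposure, DMSO matched across wells. Reagent: K+/Tl+ depolarizing stimulus. Compound dosing: single-concentration screen. Times: 37 °C overnight plating, 90-min dark dye load, 20-min compound pretreatment. Technique: FluxOR Tl+ flux fluorescence.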
KCNQ1 inh valid: human KCNQ1 channel inhibition, validation assay; inhibition, % at 10 µM; shares compounds with KCNQ1 block; AID 588353; actives 93% (n = 1,600); KCNQ1 cell line, FluxOR thallium flux fluorescence;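 active = primary screen active, with duplicate mean exceeding buffer control mean plus 3 SD of buffer wells, cut at about 28% in these data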
CHO KCNQ1 ctr: counter-screen for KCNQ1 inhibitors: effect in parental CHO cells. actives 21% (n = 1,600). fluorescence ratio (Tl flux) at 10 µM. shares compounds with KCNQ1 block. AID 588366. parental CHO-K1, FluxOR thallium flux fluorescence ratio; active compounds read low; zero means no signal rise above baseline;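 active = mean of duplicate thallium-flux fluorescence ratios in parental host cells more than 5 SD below the buffer control mean, cut at about 0.38 in these data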;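 also: ratio is peak minus minimum fluorescence divided by baseline fluorescence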
KCNQ1 ephys val: human KCNQ1 inhibition validated by electrophysiology | shares compounds with KCNQ1 block | KCNQ1-CHO cells, automated patch clamp current | calls only at 10 µM | actives 20% (n = 490);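 active = KCNQ1 current drop exceeding 3 SD of negative control wells, seen in both duplicate runs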;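 also: steady state current during a 2 s step from -80 to +40 mV; negative values mean current inhibition and positive values mean potentiation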
KCNQ2 inh: rat KCNQ2 inhibition in KCNQ1 inhibitor specificity screen | shares compounds with KCNQ1 block | KCNQ2 cells, FluxOR thallium flux fluorescence | inhibition, % at 10 µM | actives 71% (n = 1,600) | AID 651746;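 active = mean percent inhibition of the KCNQ2 thallium signal more than 5 SD above the buffer-only control wells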;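 also: KCNQ2 expressed in CHO cells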
KCNQ1-KCNE1 inh: human KCNQ1/KCNE1 inhibition in KCNQ1 specificity screen; shares compounds with KCNQ1 block; KCNQ1/KCNE1 cells, FluxOR thallium flux fluorescence; inhibition, % at 10 µM; actives 77% (n = 1,600); AID 652147;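 active = mean percent inhibition of duplicate wells above the buffer-only control mean plus 3 SD of those controls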
A number is an active result; 0 = inactive; - = no result shown. Most compounds without a hit are left out; they make up all but 3.7% or so of the library.

SMILES	KCNK3 inh	KCNQ1 block	hERG rescue	Kir21 inh	KCNK9 block	KCNQ1 act	KCNQ1 inh valid	CHO KCNQ1 ctr	KCNQ2 inh	KCNQ1-KCNE1 inh	others
COc1cccc(-c2csc(N3CCN(C(=O)NC45CC6CC(CC(C6)C4)C5)CC3)n2)c1	0	8	0	0	0	0	102.5	0	106.0%	136.0%
O=C(c1ccc2c(c1)OCO2)C1CCCN(Cc2cccc(C(F)(F)F)c2)C1 (stereo not given)	0	7	0	0	0	0	88.0	0	96.0%	97.0%	KCNQ1 ephys val=0
CC1CC(C)C(=NNC(N)=O)C(C(O)CC2CCC(=O)NC2=O)C1 (stereo not given)	0	-	-	-	-	-	-	-	-	-
CCOC(=O)N(C)c1ccc(C(O)(C(F)(F)F)C(F)(F)F)cc1	0	8	0	0	0	0	74	0	79%	80%
Nc1nc2cc(Cl)c(Br)cc2o1	0	-	-	-	-	-	-	-	-	-
COc1ccc(S(=O)(=O)Cc2ccc(C(=O)NC3CCCCC3)o2)cc1	0	0	0	0	0	0	-	-	-	-
Cc1ccc(C(=O)N(C)CC(=O)Nc2ccc(F)c(F)c2F)o1	0	0	0	0	0	0	-	-	-	-
S=C(NCc1ccccc1)Nc1ccc(Cl)cc1	0	0	0	0	0	0	-	-	-	-
O=C1C=C(NC(=O)Nc2ccc(Cl)c(Cl)c2)CCC1	0	13	0	0	0	0	39	0	0	0
CCCCc1ccc(N=N/C(C(=O)Nc2ccc(NC(C)=O)cc2OC)=C(/C)O)cc1	0	0	0	0	0	0	-	-	-	-
COc1cccc(OC)c1C(=O)NNS(=O)(=O)c1ccc2ccccc2c1	0	0	0	0	0	0	-	-	-	-
O=C(NC1CCCCC1)C(c1cccnc1)N(C(=O)c1ccc(Cl)nc1)C1CCCCC1 (stereo not given)	0	22	0	0	0	0	0	0	0	0
S=C(NCCc1ccc(Cl)cc1)NCc1ccccc1	0	10	0	-7.31	0	0	63.0	0	74.0%	72.5%
CCC(=O)Nc1nn(CC(C)C)c2nc3ccc(C)cc3cc12	0	0	0	0	0	0	-	-	-	-
C=CCn1c(SCC(=O)Nc2ccc(C(=O)O)cc2)nnc1-c1cccnc1	0	0	0	0	0	0	-	-	-	-
O=C(Nc1cccc(F)c1)OC(CN1CCCCC1)C(F)(F)F (stereo not given)	0	7	0	0	0	0	80	0	81%	106%
COc1ccccc1-c1cnn2c(NCCc3ccccc3)cc(C)nc12	0	7	0	0	0	0	66.5	0	75.0%	119.0%
Cc1ccc(C(=O)OCC(=O)NC(=O)c2ccccc2)o1	0	0	0	0	0	0	-	-	-	-
O=C(NCc1ccccc1)c1cccc(COc2cccc(Cl)c2)c1	-10.6	8	0	0	0	0	125.5	0.355	94.7%	156.0%
O=C(O)c1sc2cc(C(F)(F)F)cnc2c1-c1ccccn1	0	0	0	0	0	0	-	-	-	-
Cc1c(Cl)cccc1NC(=S)NCCc1ccc(Cl)cc1	0	15	0	0	0	0	73.0	0	79.0%	51.0%
Cc1ccc(C)n1-n1c(C)nc2scc(-c3ccccc3)c2c1=O	0	0	0	0	0	0	-	-	-	-
Cc1ccc(-n2c(-c3ccc(Br)cc3)c[n+]3c2CCc2ccc4cccnc4c2-3)cc1	-11.4	19	0	-14.5	0	0	136.0	0.317	120.3%	183.5%
